Test results as given in ChEMBL document CHEMBL5260824, “9-Deazapurines as Broad-Spectrum Inhibitors of the ABC Transport Proteins P-Glycoprotein, Multidrug Resistance-Associated Protein 1, and Breast Cancer Resistance Protein” (J Med Chem, 2017).

Key:
[1] = target: ATP-dependent translocase ABCB1 (Homo sapiens, UniProt P08183); experiment: Inhibition of P-gp (unknown origin) incubated for 30 mins by calcein AM analysis
How it was run: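 A2780/ADR cells (doxorubicin-selected, P-gp overexpressing), about 30,000 per well in Krebs-HEPES buffer pH 7.4, incubated 30 min at 37 °C with compound (100 nM–100 µM added solutions). Calcein AM (3.125 µM solution added) then fluorescence read every 60 s at 37 °C, ex 485/em 520 nm; slope over minutes 5–30 plotted vs log concentration. Cyclosporine A 10 µM = 100% inhibition, buffer = 0%.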

NCI-H69 = experiment: Antiproliferative activity against human NCI-H69 cells assessed as reduction in cell viability measured for 72 hrs bt MTT assay; format: functional
MDCK-II = experiment: Antiproliferative activity against dog MDCK-II cells assessed as reduction in cell viability measured for 72 hrs bt MTT assay; format: functional; settings: Canis lupus familiaris

Sequence of ATP-dependent translocase ABCB1 (P08183 whole entry): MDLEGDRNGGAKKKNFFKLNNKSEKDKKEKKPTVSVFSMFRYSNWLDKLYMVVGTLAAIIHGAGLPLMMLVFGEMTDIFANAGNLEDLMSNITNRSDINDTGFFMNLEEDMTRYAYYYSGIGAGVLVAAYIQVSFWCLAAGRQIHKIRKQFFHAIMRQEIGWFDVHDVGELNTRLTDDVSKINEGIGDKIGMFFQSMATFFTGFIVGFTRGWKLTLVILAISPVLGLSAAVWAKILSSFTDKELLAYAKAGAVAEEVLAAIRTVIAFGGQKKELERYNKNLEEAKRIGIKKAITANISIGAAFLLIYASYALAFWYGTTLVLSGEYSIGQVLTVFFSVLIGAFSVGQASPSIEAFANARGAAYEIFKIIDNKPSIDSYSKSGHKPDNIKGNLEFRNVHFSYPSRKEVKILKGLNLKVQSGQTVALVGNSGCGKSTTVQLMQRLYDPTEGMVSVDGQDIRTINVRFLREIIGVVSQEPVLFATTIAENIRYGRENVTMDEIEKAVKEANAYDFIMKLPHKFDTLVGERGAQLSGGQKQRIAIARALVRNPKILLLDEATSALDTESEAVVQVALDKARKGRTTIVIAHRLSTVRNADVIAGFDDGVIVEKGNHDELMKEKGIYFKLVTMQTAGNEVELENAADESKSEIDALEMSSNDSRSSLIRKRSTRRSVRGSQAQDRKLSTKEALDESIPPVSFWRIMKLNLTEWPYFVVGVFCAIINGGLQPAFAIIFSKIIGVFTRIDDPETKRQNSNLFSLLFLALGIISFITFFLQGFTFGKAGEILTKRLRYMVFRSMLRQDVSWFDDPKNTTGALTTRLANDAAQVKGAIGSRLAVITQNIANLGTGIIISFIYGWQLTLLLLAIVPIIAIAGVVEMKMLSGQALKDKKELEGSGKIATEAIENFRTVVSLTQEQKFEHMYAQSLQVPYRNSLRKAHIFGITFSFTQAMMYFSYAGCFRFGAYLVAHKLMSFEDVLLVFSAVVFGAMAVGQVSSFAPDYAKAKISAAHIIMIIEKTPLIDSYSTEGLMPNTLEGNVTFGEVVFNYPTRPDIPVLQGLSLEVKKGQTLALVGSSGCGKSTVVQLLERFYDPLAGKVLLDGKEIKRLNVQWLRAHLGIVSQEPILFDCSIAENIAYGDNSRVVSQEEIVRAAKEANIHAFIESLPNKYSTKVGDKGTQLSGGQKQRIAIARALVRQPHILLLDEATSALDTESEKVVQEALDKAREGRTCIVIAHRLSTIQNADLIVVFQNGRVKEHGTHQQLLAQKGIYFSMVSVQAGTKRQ

IC50 [1]: 1.46 µM | GI50 (NCI-H69): 55.4 µM
SMILES: N#Cc1cn(CCCc2ccccc2)c2c(N3CCN(CCc4c[nH]c5ccccc45)CC3)ncnc12
GI50 (MDCK-II): 37.2 µM
